Test results published in ChEMBL document CHEMBL1157731, “Novel KCNQ2/Q3 agonists as potential therapeutics for epilepsy and neuropathic pain” (J Med Chem, 2010).
pEC50: −log10 of the molar value.

Key:
[1] = target: Sodium-dependent dopamine transporter (Homo sapiens) (UniProt Q01959); experiment: Binding affinity to DAT at 10 uM by displacement assay
Mus musculus = experiment: Anticonvulsant activity against maximal electroshock-induced seizures in po dosed CD1 mouse model treated 30 mins before electroshock application; format: functional, organism-based
Procedure, shortened: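 Male CD-1 mice dosed po (10 mL/kg in 5% DMSO/95% of 0.5% HPMC/1% Tween 80) 30 min before corneal electroshock at 50 mA for 0.2 s, with 1% proparacaine in each eye. Latency to hindlimb extension recorded to 0.1 s. No extension within 6 s scored as protected (latency 6 s). Reported as protected/tested (8 per group), or EC50 derived from latency scores.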

[2] = target: T1, Alpha-2A adrenergic receptor (Homo sapiens) (UniProt P08913); experiment: Displacement of radioligand from alpha 2 adrenergic receptor at 10 uM
T1 sequence (whole entry): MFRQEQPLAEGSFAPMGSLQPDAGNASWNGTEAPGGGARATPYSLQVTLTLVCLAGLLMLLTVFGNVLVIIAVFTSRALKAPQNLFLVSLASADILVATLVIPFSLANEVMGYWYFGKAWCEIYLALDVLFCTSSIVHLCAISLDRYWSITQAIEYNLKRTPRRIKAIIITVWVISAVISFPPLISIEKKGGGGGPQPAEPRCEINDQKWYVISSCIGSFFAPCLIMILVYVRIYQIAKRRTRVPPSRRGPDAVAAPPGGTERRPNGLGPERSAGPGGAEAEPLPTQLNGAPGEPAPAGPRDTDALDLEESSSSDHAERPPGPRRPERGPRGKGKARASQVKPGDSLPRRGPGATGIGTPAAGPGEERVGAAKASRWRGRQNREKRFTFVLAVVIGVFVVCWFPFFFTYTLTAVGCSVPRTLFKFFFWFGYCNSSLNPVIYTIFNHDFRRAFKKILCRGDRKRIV

[3] = target: T2, Adenosine receptor A1 (Homo sapiens) (UniProt P30542); experiment: Displacement of [3H]CCPA from human recombinant adenosine A1 receptor expressed in CHO cells at 10 uM; format: cell-based
T2 sequence (whole entry): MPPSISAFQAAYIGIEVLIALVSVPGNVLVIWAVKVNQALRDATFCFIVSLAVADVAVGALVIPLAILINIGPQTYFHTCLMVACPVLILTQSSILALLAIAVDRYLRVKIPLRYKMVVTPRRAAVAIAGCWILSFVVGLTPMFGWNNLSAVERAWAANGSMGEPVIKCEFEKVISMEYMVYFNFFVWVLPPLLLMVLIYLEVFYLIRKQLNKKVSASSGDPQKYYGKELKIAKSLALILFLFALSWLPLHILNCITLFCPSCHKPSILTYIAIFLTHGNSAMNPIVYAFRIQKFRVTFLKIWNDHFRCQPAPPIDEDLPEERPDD

[4] = target: Substance-P receptor (Homo sapiens) (UniProt P25103); experiment: Displacement of [125I]BH-SP from NK1 receptor in human U373MG cells at 10 uM; format: cell-based; conditions: U-373MG ATCC
Substance-P receptor (Homo sapiens), sequence (P25103 whole entry): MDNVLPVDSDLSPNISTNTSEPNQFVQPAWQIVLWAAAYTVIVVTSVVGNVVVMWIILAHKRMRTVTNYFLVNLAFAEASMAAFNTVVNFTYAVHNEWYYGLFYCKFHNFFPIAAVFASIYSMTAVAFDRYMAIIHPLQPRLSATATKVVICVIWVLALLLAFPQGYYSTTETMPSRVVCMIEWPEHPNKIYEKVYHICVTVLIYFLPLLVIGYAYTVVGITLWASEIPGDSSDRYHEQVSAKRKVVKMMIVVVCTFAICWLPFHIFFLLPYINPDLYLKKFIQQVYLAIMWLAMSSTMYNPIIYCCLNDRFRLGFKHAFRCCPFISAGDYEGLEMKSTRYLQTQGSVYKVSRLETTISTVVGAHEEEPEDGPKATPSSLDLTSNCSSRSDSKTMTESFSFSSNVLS

[5] = target: Beta-1 adrenergic receptor (Homo sapiens) (UniProt P08588); experiment: Displacement of [3H](-)CGP12177 from human recombinant beta 1 adrenergic receptor expressed in HEK293 cells at 10 uM; format: cell-based
Beta-1 adrenergic receptor (Homo sapiens), sequence (P08588 whole entry, looked up): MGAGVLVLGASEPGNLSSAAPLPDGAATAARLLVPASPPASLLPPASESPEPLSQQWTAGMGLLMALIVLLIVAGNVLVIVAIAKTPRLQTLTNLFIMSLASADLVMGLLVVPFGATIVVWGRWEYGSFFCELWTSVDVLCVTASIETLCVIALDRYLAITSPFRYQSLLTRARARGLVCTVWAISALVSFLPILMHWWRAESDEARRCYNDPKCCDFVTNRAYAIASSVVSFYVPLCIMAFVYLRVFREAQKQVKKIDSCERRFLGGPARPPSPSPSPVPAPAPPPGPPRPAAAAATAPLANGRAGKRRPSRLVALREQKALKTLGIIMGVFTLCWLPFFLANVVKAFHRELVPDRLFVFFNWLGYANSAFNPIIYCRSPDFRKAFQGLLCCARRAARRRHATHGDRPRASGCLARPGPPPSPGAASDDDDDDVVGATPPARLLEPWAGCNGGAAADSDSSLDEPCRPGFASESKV

[6] = target: Voltage-gated potassium channel, KQT; KCNQ2(Kv7.2)/KCNQ3(Kv7.3) (Homo sapiens, UniProt O43525+O43526); experiment: Activation of KCNQ2/KCNQ3 expressed in CHO cells by isotopic efflux assay; format: cell-based
Voltage-gated potassium channel, KQT; KCNQ2(Kv7.2)/KCNQ3(Kv7.3), sequence (O43526 whole entry): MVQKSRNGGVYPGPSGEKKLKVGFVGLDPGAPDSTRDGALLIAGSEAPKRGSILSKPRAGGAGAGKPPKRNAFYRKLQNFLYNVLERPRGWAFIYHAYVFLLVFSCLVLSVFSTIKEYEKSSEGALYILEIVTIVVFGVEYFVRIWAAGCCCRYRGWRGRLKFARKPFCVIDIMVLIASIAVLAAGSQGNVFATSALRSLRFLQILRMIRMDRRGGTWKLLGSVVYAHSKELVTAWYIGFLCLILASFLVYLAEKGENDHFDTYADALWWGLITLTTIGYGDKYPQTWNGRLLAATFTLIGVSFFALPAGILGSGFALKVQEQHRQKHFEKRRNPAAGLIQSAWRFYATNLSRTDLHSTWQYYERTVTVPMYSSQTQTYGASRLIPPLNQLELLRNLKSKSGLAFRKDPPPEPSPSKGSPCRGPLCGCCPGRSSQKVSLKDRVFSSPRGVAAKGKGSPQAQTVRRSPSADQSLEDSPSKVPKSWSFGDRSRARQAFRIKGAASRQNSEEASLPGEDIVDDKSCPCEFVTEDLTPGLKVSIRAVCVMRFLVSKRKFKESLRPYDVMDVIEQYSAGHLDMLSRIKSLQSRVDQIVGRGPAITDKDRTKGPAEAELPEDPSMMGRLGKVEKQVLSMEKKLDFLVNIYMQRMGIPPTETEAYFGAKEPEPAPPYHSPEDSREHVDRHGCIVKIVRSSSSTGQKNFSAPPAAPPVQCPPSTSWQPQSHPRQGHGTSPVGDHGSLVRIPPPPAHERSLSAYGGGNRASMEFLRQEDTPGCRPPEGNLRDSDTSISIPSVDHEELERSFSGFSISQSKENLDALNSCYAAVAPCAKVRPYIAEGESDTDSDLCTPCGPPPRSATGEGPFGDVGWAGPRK
Voltage-gated potassium channel, KQT; KCNQ2(Kv7.2)/KCNQ3(Kv7.3), sequence (O43525 whole entry): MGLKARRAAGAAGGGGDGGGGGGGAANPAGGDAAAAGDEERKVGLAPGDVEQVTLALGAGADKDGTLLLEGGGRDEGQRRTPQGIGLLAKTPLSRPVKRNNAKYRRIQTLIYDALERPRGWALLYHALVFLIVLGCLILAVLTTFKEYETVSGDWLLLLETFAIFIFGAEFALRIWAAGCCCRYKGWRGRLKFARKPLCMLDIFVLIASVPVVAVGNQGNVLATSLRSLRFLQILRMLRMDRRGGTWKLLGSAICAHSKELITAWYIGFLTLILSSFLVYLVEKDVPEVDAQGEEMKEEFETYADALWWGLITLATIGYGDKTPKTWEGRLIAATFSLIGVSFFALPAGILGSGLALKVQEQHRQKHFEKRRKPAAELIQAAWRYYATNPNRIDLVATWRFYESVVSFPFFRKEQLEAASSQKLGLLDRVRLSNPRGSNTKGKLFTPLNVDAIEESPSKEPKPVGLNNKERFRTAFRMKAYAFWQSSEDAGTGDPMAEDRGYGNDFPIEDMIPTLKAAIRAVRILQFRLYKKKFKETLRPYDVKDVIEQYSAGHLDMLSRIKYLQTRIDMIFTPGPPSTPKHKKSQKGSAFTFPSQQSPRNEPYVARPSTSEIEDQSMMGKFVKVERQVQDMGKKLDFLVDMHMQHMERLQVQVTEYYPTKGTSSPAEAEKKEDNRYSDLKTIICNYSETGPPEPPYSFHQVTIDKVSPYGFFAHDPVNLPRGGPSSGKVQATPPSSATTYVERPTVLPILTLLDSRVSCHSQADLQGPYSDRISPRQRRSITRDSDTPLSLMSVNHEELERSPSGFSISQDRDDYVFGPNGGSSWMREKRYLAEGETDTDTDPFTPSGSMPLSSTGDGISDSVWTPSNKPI
Procedure, shortened: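 86Rb+ flux in K+-channel-expressing cells loaded by culture in 86RbCl, then washed in EBSS. Preincubated with drug (0.01-30 μM in EBSS), then efflux stimulated by submaximal KCl (generally 7-20 mM) with drug still present. Supernatant and SDS lysate counted by Cherenkov. Percent efflux normalized to high-KCl (generally 30-135 mM) maximum. EC50 from eight-point half-log curves; mean of 2-4 determinations ± SEM.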

[7] = target: T3, 5-hydroxytryptamine receptor 1A (Homo sapiens) (UniProt P08908); experiment: Displacement of radioligand from 5HT1A receptor at 10 uM by displacement assay
T3 sequence (whole entry): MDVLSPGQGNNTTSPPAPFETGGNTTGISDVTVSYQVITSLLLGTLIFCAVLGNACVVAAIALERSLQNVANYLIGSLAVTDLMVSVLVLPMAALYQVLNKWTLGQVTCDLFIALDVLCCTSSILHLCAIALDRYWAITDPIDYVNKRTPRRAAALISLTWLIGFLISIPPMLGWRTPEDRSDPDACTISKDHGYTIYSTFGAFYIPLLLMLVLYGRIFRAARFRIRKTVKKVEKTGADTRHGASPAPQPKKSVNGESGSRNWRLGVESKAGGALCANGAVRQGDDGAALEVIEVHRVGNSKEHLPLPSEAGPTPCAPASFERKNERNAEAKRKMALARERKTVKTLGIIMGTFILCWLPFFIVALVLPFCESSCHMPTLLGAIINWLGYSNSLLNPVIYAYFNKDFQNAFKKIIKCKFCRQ

[8] = target: Adrenergic receptor alpha-1 (Rattus norvegicus) (UniProt P15823+P23944+P43140); experiment: Displacement of [3H]prazosin from adrenergic receptor 1 alpha in rat cerebral cortex at 10 uM; format: tissue-based
[9] = Displacement of radioligand from NMDA receptor at 10 uM
[10] = target: Sodium-dependent serotonin transporter (Homo sapiens) (UniProt P31645); experiment: Binding affinity to SERT at 10 uM by displacement assay
Sodium-dependent serotonin transporter (Homo sapiens), sequence (P31645 whole entry, looked up): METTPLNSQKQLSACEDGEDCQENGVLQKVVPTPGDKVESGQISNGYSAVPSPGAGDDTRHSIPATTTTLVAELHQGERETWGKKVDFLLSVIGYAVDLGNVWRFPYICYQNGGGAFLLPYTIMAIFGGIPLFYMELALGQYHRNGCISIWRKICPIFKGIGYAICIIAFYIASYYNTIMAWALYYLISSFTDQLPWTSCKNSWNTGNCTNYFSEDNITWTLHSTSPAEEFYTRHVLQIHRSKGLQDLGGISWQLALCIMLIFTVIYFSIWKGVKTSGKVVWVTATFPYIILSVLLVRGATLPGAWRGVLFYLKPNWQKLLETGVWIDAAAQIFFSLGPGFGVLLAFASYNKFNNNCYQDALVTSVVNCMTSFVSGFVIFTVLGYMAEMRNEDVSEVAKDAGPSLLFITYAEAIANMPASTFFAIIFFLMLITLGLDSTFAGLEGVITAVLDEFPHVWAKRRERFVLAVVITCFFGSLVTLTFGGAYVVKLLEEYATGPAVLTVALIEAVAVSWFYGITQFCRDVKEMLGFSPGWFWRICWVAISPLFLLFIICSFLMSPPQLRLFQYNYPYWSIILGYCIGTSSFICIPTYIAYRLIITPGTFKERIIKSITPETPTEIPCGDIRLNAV

Sodium-dependent dopamine transporter (Homo sapiens), sequence (Q01959 whole entry): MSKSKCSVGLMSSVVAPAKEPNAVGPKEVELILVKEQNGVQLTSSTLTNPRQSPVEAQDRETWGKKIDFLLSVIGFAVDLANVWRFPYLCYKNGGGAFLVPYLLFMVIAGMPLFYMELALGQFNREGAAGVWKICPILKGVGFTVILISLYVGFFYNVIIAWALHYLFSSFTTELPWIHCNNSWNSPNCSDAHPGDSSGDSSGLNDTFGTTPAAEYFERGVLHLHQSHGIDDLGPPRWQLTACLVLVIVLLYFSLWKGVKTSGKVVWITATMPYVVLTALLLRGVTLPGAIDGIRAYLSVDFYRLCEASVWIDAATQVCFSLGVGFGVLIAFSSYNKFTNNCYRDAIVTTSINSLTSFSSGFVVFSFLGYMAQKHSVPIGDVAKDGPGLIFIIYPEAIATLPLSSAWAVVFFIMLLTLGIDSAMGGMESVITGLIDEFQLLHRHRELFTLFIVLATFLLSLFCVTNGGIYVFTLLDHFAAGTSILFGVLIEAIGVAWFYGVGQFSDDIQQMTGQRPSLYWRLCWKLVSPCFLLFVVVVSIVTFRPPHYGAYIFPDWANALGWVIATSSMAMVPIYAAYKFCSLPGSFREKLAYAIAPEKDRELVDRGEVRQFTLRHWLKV

| Activity [1] [%] | Activity [2] [%] | Activity [3] [%] | Activity [4] [%] | Activity [5] [%] | pEC50 [6] | Activity [7] [%] | Activity [8] [%] | Activity [9] [%] | Activity [10] [%] | SMILES | EC50 (Mus musculus) [mg/kg] |
| --- | --- | --- | --- | --- | --- | --- | --- | --- | --- | --- | --- |
| 0 | 0 | 0 | 0 | 0 | 7.31 | 0 | 0 | 0 | 0 | Cn1/c(=N/NC(=O)CC(C)(C)C)sc2cc(OC(F)(F)F)ccc21 | 4.4 |
| 21 | 0 | 0 | 21 | 0 | 7.36 | 0 | 0 | 0 | 20 | Cn1/c(=N/NC(=O)CC2CCCC2)sc2cc(OC(F)(F)F)ccc21 | < 10 |
| 0 | 0 | 11 | 10 | 11 | 7.02 | 18 | 11 | 0 | 14 | CC(C)OC(=O)N/N=c1\sc2cc(OC(F)(F)F)ccc2n1C | 8.8 |
